Laboratory results taken from ChEMBL document CHEMBL4330167, “Chloraserrtone A, a Sesquiterpenoid Dimer from Chloranthus serratus” (J Nat Prod, 2019).
One block for each compound: values may come before it.

Tests used:
RAW264.7 = experiment: Anti-inflammatory activity in mouse RAW264.7 cells assessed as inhibition of LPS-induced NO production preincubated for 30 mins followed by LPS stimulation and measured after 24 hrs by Griess reagent based colorimetric method; assay type: functional, cell-based
Procedure, shortened: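 RAW264.7 murine macrophages in DMEM with 10% supplement, 37 °C, 5% CO2, grown 24 h before treatment. Test agents at several concentrations added 30 min before 1 μg/mL LPS (or no LPS). After 24 h, supernatant mixed with Griess reagents I and II; absorbance at 560 nm. IC50 derived only where cell activity at 50 μM stayed ≥50%. L-NIL as positive control.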

[1] = Cytotoxicity against mouse RAW264.7 cells assessed as cellular metabolic activity at 50 uM after 48 hrs by MTT assay relative to control; assay type: ADME, cell-based; conditions: read-out: Activity
Procedure, shortened: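 RAW264.7 cells at 5 × 10^4 cells/mL exposed to 50 μM test agent (DMSO solution) for 48 h. MTT then added at 5 mg/mL in sterile PBS for 4 h; formazan dissolved in DMSO and absorbance read at 490 nm. Triplicate treatments.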

- IC50 (RAW264.7): 7 µM
SMILES: CC(=N)NCCCC[C@H](N)C(=O)O [L-NIL]
- viability at 48 h, 50 µM [1]: 93.3%

SMILES: COC(=O)/C(C)=C1\C(=O)[C@H](O)[C@]2(C)C3=C(C[C@@H]4[C@]5(OC(=O)C6=C5C[C@H]5[C@](O)(COC(=O)/C(C)=C/COC(=O)CCC(=O)OC6)[C@H]6C[C@H]6[C@]45C)[C@H]31)[C@H]1C[C@H]12 [SHIZUKAOL B]
- IC50 (RAW264.7): > 50 µM
- viability at 48 h, 50 µM [1]: 55.4%

SMILES: COC(=O)/C(C)=C1/C(=O)[C@H](O)[C@]2(C)C3=C(C[C@@H]4[C@]5(OC(=O)C6=C5C[C@H]5[C@](O)(COC(=O)/C(C)=C/COC(=O)CCC(=O)OC6)[C@H]6C[C@H]6[C@]45C)[C@H]31)[C@H]1C[C@H]12
- IC50 (RAW264.7): 25.5 µM
- viability at 48 h, 50 µM [1]: 66.5%

SMILES: CC1=C2C3=C4[C@@](C)(C(=O)[C@@]2(O)OC1=O)[C@@H]1C[C@@H]1[C@@]4(O)C[C@@H]1[C@]32OC(=O)C3=C2C[C@H]2[C@](O)(COC(=O)/C(C)=C/COC(=O)CCC(=O)OC3)[C@H]3C[C@H]3[C@]12C [SPICACHLORANTIN B]
- viability at 48 h, 50 µM [1]: < 50%

SMILES: CO[C@@]12OC(=O)C(C)=C1C1=C3[C@](C)([C@@H]4C[C@@H]4[C@@]3(O)C[C@@H]3[C@]14OC(=O)C1=C4C[C@H]4[C@](O)(COC(=O)/C(C)=C/COC(=O)CCC(=O)OC1)[C@H]1C[C@H]1[C@]34C)[C@H]2O
- viability at 48 h, 50 µM [1]: < 50%

SMILES: C/C=C(\C)C(=O)OC[C@]1(O)[C@H]2C[C@H]2[C@]2(C)[C@@H]3CC4=C5[C@H](/C(=C(/C)C(=O)OC)C(=O)[C@H](O)[C@@]5(C)[C@@H]5C[C@H]45)[C@@]34OC(=O)C(COC(C)=O)=C4C[C@@H]12
- viability at 48 h, 50 µM [1]: < 50%

SMILES: C/C=C(\C)C(=O)OC[C@]1(O)[C@H]2C[C@H]2[C@]2(C)[C@@H]3C[C@@]4(O)C5=C(C6=C(C)C(=O)O[C@]6(O)[C@H](O)[C@@]5(C)[C@@H]5C[C@@H]54)[C@@]34OC(=O)C(COC(C)=O)=C4C[C@@H]12 [SARCANDROLIDE D]
- viability at 48 h, 50 µM [1]: < 50%

SMILES: COC(=O)CCC(=O)OCC1=C2C[C@H]3[C@](O)(COC(=O)/C=C(\C)CO)[C@H]4C[C@H]4[C@]3(C)[C@@H]3CC4=C5[C@H](/C(=C(\C)C(=O)OC)C(=O)[C@H](O)[C@@]5(C)[C@@H]5C[C@H]45)[C@]23OC1=O
- IC50 (RAW264.7): 23.1 µM
- viability at 48 h, 50 µM [1]: 71.5%

SMILES: CC1=C2C3=C4[C@](C)([C@@H]5C[C@@H]5[C@@]4(O)C[C@@H]4[C@]35OC(=O)C3=C5C[C@H]5[C@](O)(COC(=O)/C=C(\C)COC(=O)CCC(=O)OC3)[C@H]3C[C@H]3[C@]45C)[C@@H](O)[C@@]2(O)OC1=O
- viability at 48 h, 50 µM [1]: < 50%

SMILES: COC(=O)/C(C)=C1\C(=O)[C@H](O)[C@@]2(C)[C@@H]3C[C@@H]3[C@@]34CCC5=C6C3=C(C(=O)[C@H](O)[C@@]6(C)[C@@H]3C[C@H]53)[C@](C)(C(=O)OC)[C@@H]1[C@@]24O
- viability at 48 h, 50 µM [1]: < 50%

SMILES: COC(=O)/C(C)=C1\C(=O)[C@H](O)[C@]2(C)C3=C(C[C@@H]4[C@]5(OC(=O)C6=C5C[C@H]5[C@](O)(COC(=O)/C=C(\C)COC(=O)CCC(=O)OC6)[C@H]6C[C@H]6[C@]45C)[C@H]31)[C@H]1C[C@H]12 [SHIZUKAOL F]
- IC50 (RAW264.7): > 50 µM
- viability at 48 h, 50 µM [1]: 53.1%

- IC50 (RAW264.7): 3.7 µM
SMILES: COC(=O)/C(C)=C1\C(=O)[C@H](O)[C@]2(C)C3=C(C[C@@H]4[C@]5(OC(=O)C(CO)=C5C[C@H]5[C@H](COC(C)=O)[C@H]6C[C@H]6[C@]45C)[C@H]31)[C@H]1C[C@H]12
- viability at 48 h, 50 µM [1]: 97%
